ChEMBL document CHEMBL1148166, “30-, 31-, and 32-hydroxybullatacinones: bioactive terminally hydroxylated annonaceous acetogenins from Annona bullata” (J Nat Prod, 1993)
≈ marks a conversion by molar mass, not a printed value.

What was measured:
HT-29 = test: Cytotoxicity against human HT-29 cells; assay type: functional
A549 = test: Cytotoxicity against human A549 cells; assay type: functional; conditions: for EC50: Homo sapiens, A549, read-out: ED50 (the source's name)
MCF7 = test: Cytotoxicity against human MCF7 cells; assay type: functional; conditions: for EC50: Homo sapiens, MCF7, read-out: ED50 (the source's name)
Artemia = test: (§1) Toxicity in brine shrimp; assay type: organism-based; conditions: in vivo
Method in brief: (§2)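 Lethality read-out in brine shrimp larvae (BST), used routinely to screen extracts, fractions and isolated compounds.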

[1] = as §1; assay type: organism-based; conditions: artemia, in vivo; method in brief: as §2

Row | SMILES | ED50 (HT-29) | ED50 (A549) | EC50 (MCF7) [µg/mL] | LC50 (Artemia) [×10⁻² ug/ml] | EC50 (A549) [ng/mL] | LC50 [1] [µg/mL] | ED50 (MCF7) [×10⁻⁴ ug/ml]
1 | COc1cccc2c1C(=O)c1c(O)c3c(c(O)c1C2=O)C[C@@](O)(C(=O)CO)C[C@@H]3O[C@H]1C[C@H](N)[C@H](O)[C@H](C)O1 [DOXORUBICIN] | 3.32 ×10⁻⁴ ug/ml | 1.98 ×10⁻⁴ ug/ml | 0.00202 (≈ 3.72 nM) |  |  |  | 
2 | CCC(O)CCCCCCC[C@H](O)[C@H]1CC[C@H]([C@H]2CC[C@H]([C@H](O)CCCCCCCCCCC3CC(CC(C)=O)C(=O)O3)O2)O1 (mixture of isomers) | <1 ×10⁻¹² ug/ml |  | 0.161 | 4.67 | 1.25 |  | 
3 | CCCCC(O)CCCCC[C@H](O)[C@H]1CC[C@H]([C@H]2CC[C@H]([C@H](O)CCCCCCCCCCC3CC(CC(C)=O)C(=O)O3)O2)O1 (mixture of isomers) | <1 ×10⁻¹² ug/ml | 1.66 ×10⁻⁹ ug/ml | 0.105 | 4.05 |  |  | 
4 | CCCCCCCCCC[C@H](O)[C@H]1CC[C@H]([C@H]2CC[C@H]([C@H](O)CCCCCCCCCCC3CC(CC(C)=O)C(=O)O3)O2)O1 (mixture of isomers) | 1.19 ×10⁻⁶ ug/ml |  | 12.2 |  | 2.18 | 0.0054 | 
5 | CCCC(O)CCCCCC[C@H](O)[C@H]1CC[C@H]([C@H]2CC[C@H]([C@H](O)CCCCCCCCCCC3CC(CC(C)=O)C(=O)O3)O2)O1 (mixture of isomers) | 1.09 ×10⁻¹² ug/ml | 3.29 ×10⁻¹¹ ug/ml |  |  |  | 0.158 | 7.63
